Measured values as given in ChEMBL document CHEMBL1152490, “SAR study of clubbed [1,2,4]-triazolyl with fluorobenzimidazoles as antimicrobial and antituberculosis agents” (Eur J Med Chem, 2009).
Values after ≈ are worked out from the molar mass of the structure shown.

Tests used:
Staphylococcus aureus = test: Antimicrobial activity against Staphylococcus aureus after 24 hrs by agar well diffusion assay; assay type: functional
Procedure, shortened: (§1)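 Agar well diffusion with modifications, gentamycin as reference standard. Wells 10 mm in diameter punched in agar plates with a sterile steel borer. Strains were kept on agar medium. Compounds were dissolved and applied at 0.5% to 1.0%. Incubation at 24–28 °C for 24 h, then bacterial inhibition was scored.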

Pseudomonas aeruginosa = test: Antimicrobial activity against Pseudomonas aeruginosa after 24 hrs by agar well diffusion assay; assay type: functional; procedure, shortened: as §1
Escherichia coli = test: Antimicrobial activity against Escherichia coli after 24 hrs by agar well diffusion assay; assay type: functional; procedure, shortened: as §1
[1] = system: Salmonella enterica subsp. enterica; test: Antimicrobial activity against Salmonella typhosa after 24 hrs by agar well diffusion assay; assay type: functional, Salmonella enterica subsp. enterica serovar Typhi
Procedure, shortened: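 Agar well diffusion, modified; wells punched with a 10 mm sterile borer. Test compounds applied on impregnated sterile disks at concentrations of 0.5% to 1.0%, with gentamycin as reference standard. Plates incubated at 24–28 °C for 24 h, then bacterial inhibition scored.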

[2] = Cytotoxicity against african green monkey Vero C1008 cells at 6.25 to 50 µg/ml by neutral red uptake assay; assay type: cell-based; conditions: chlorocebus sabaeus
[3] = system: Mycobacterium tuberculosis; test: Antitubercular activity against Mycobacterium tuberculosis H37Rv by microplate alamar blue assay; assay type: functional
Procedure, shortened: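 Compounds active in the primary screen were retested at lower concentrations against M. tuberculosis H37Rv by microplate Alamar Blue assay. MIC taken as the lowest concentration giving a 95% fall in fluorescence relative to controls. Rifampin was the reference compound.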

[4] = system: Mycobacterium tuberculosis; test: Antitubercular activity against Mycobacterium tuberculosis H37Rv at 6.25 […] by microplate alamar blue assay; assay type: functional
Procedure, shortened: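 M. tuberculosis H37Rv (ATCC 27294) in BACTEC 12B medium, primary screen by broth microdilution microplate Alamar Blue assay at a single concentration of […]. Fluorescent compounds were tested instead in the BACTEC 460 radiometric system.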

With CCn1c(-c2ccc(-n3cncn3)cc2)nc2c(F)cc(F)cc21 the “inhibition zone (IZ)” value (Staphylococcus aureus) was 23 mm, the “inhibition zone (IZ)” value (Pseudomonas aeruginosa) was 18 mm and the “inhibition zone (IZ)” value (Escherichia coli) was 16 mm. For the same molecule, the “inhibition zone (IZ)” value [1] was 14 mm, the Activity [2] was “Non-toxic” and the MIC [3] was under 6.25 µg/mL.
In the case of Fc1cc(F)c2nc(-c3ccc(-n4cncn4)cc3)n(Cc3ccccc3)c2c1, the “inhibition zone (IZ)” value (Staphylococcus aureus) is reported as 19 mm, the “inhibition zone (IZ)” value (Pseudomonas aeruginosa) is reported as 20 mm and the “inhibition zone (IZ)” value (Escherichia coli) is reported as 15 mm. The “inhibition zone (IZ)” value [1] was 13 mm, the Activity [2] was “Non-toxic” and the MIC [3] was under 6.25 µg/mL.
Work on GENTAMICIN yielded an inhibition zone (IZ) (Escherichia coli) of 31 mm and an inhibition zone (IZ) ([1]; Salmonella enterica subsp. enterica serovar Typhi) of 30 mm.
In the case of Cn1c(-c2ccc(-n3cncn3)cc2)nc2c(F)cc(F)cc21, the “inhibition zone (IZ)” value (Staphylococcus aureus) is reported as 28 mm, the “inhibition zone (IZ)” value (Pseudomonas aeruginosa) is reported as 26 mm and the “inhibition zone (IZ)” value (Escherichia coli) is reported as 21 mm. The “inhibition zone (IZ)” value [1] was 19 mm, the Activity [2] was “Non-toxic” and the MIC [3] was under 6.25 µg/mL.
For Fc1ccc(Cn2c(-c3ccc(-n4cncn4)cc3)nc3c(F)cc(F)cc32)cc1, the “growth inhibition (GI)” value [4] was 96%, the “inhibition zone (IZ)” value (Staphylococcus aureus) was 25 mm and the “inhibition zone (IZ)” value (Pseudomonas aeruginosa) was 23 mm. The “inhibition zone (IZ)” value (Escherichia coli) was 19 mm, the “inhibition zone (IZ)” value [1] was 21 mm and the Activity [2] was “Non-toxic”. The MIC [3] was 3.13 µg/mL (≈ 7.72 µM).
With CCCn1c(-c2ccc(-n3cncn3)cc2)nc2c(F)cc(F)cc21 the “inhibition zone (IZ)” value (Staphylococcus aureus) was 21 mm, the “inhibition zone (IZ)” value (Pseudomonas aeruginosa) was 23 mm and the “inhibition zone (IZ)” value (Escherichia coli) was 18 mm. The “inhibition zone (IZ)” value [1] was 19 mm, the Activity [2] was “Non-toxic” and the MIC [3] was under 6.25 µg/mL.
In the case of Cc1cccc(Cn2c(-c3ccc(-n4cncn4)cc3)nc3c(F)cc(F)cc32)c1, the “inhibition zone (IZ)” value (Staphylococcus aureus) is reported as 21 mm, the “inhibition zone (IZ)” value (Pseudomonas aeruginosa) is reported as 18 mm and the “inhibition zone (IZ)” value (Escherichia coli) is reported as 18 mm. The “inhibition zone (IZ)” value [1] was 16 mm, the Activity [2] was “Non-toxic” and the MIC [3] was under 6.25 µg/mL.
For Cc1ccc(S(=O)(=O)n2c(-c3ccc(-n4cncn4)cc3)nc3c(F)cc(F)cc32)cc1, the “inhibition zone (IZ)” value (Staphylococcus aureus) was 14 mm, the “inhibition zone (IZ)” value (Pseudomonas aeruginosa) was 12 mm and the “inhibition zone (IZ)” value (Escherichia coli) was 16 mm. The “inhibition zone (IZ)” value [1] was 16 mm, the Activity [2] was “Non-toxic” and the MIC [3] was under 6.25 µg/mL.
In the case of Fc1cc(F)c2nc(-c3ccc(-n4cncn4)cc3)n(Cc3cccc(C(F)(F)F)c3)c2c1, the “inhibition zone (IZ)” value (Staphylococcus aureus) is reported as 22 mm, the “inhibition zone (IZ)” value (Pseudomonas aeruginosa) is reported as 21 mm and the “inhibition zone (IZ)” value (Escherichia coli) is reported as 20 mm. The “inhibition zone (IZ)” value [1] was 18 mm, the Activity [2] was “Non-toxic” and the MIC [3] was under 6.25 µg/mL.
With Fc1cccc(Cn2c(-c3ccc(-n4cncn4)cc3)nc3c(F)cc(F)cc32)c1 the “growth inhibition (GI)” value [4] was 96%, the “inhibition zone (IZ)” value (Staphylococcus aureus) was 29 mm and the “inhibition zone (IZ)” value (Pseudomonas aeruginosa) was 26 mm. For the same molecule, the “inhibition zone (IZ)” value (Escherichia coli) was 22 mm, the “inhibition zone (IZ)” value [1] was 24 mm and the Activity [2] was “Non-toxic”. The MIC [3] was 0.36 µg/mL (≈ 0.888 µM).
With COc1cccc(Cn2c(-c3ccc(-n4cncn4)cc3)nc3c(F)cc(F)cc32)c1 the “growth inhibition (GI)” value [4] was 96%, the “inhibition zone (IZ)” value (Staphylococcus aureus) was 24 mm and the “inhibition zone (IZ)” value (Pseudomonas aeruginosa) was 22 mm. For the same molecule, the “inhibition zone (IZ)” value (Escherichia coli) was 22 mm, the “inhibition zone (IZ)” value [1] was 21 mm and the Activity [2] was “Non-toxic”. The MIC [3] was 3.13 µg/mL (≈ 7.5 µM).
In the case of C#CCn1c(-c2ccc(-n3cncn3)cc2)nc2c(F)cc(F)cc21, the “growth inhibition (GI)” value [4] is reported as 96%, the “inhibition zone (IZ)” value (Staphylococcus aureus) is reported as 25 mm and the “inhibition zone (IZ)” value (Pseudomonas aeruginosa) is reported as 23 mm. For the same molecule, the “inhibition zone (IZ)” value (Escherichia coli) was 21 mm, the “inhibition zone (IZ)” value [1] was 24 mm and the Activity [2] was “Non-toxic”. It also gave an MIC [3] of 3.13 µg/mL (≈ 9.33 µM).
With C=CCn1c(-c2ccc(-n3cncn3)cc2)nc2c(F)cc(F)cc21 the “inhibition zone (IZ)” value (Staphylococcus aureus) was 20 mm, the “inhibition zone (IZ)” value (Pseudomonas aeruginosa) was 22 mm and the “inhibition zone (IZ)” value (Escherichia coli) was 23 mm. For the same molecule, the “inhibition zone (IZ)” value [1] was 23 mm, the Activity [2] was “Non-toxic” and the MIC [3] was under 6.25 µg/mL.
With N#CCn1c(-c2ccc(-n3cncn3)cc2)nc2c(F)cc(F)cc21 the “growth inhibition (GI)” value [4] was 96%, the “inhibition zone (IZ)” value (Staphylococcus aureus) was 27 mm and the “inhibition zone (IZ)” value (Pseudomonas aeruginosa) was 26 mm. For the same molecule, the “inhibition zone (IZ)” value (Escherichia coli) was 24 mm, the “inhibition zone (IZ)” value [1] was 20 mm and the Activity [2] was “Non-toxic”. The MIC [3] was 1.56 µg/mL (≈ 4.64 µM).
For Fc1cc(F)c2nc(-c3ccc(-n4cncn4)cc3)n(Cc3cccc(Cl)c3)c2c1, the “growth inhibition (GI)” value [4] was 96%, the “inhibition zone (IZ)” value (Staphylococcus aureus) was 26 mm and the “inhibition zone (IZ)” value (Pseudomonas aeruginosa) was 22 mm. The “inhibition zone (IZ)” value (Escherichia coli) was 19 mm, the “inhibition zone (IZ)” value [1] was 18 mm and the Activity [2] was “Non-toxic”. For the same molecule, the MIC [3] was 0.58 µg/mL (≈ 1.37 µM).
In the case of Cc1ccccc1Cn1c(-c2ccc(-n3cncn3)cc2)nc2c(F)cc(F)cc21, the “inhibition zone (IZ)” value (Staphylococcus aureus) is reported as 19 mm, the “inhibition zone (IZ)” value (Pseudomonas aeruginosa) is reported as 21 mm and the “inhibition zone (IZ)” value (Escherichia coli) is reported as 18 mm. For the same molecule, the “inhibition zone (IZ)” value [1] was 14 mm, the Activity [2] was “Non-toxic” and the MIC [3] was under 6.25 µg/mL.
For CO[C@H]1/C=C/O[C@@]2(C)Oc3c(C)c(O)c4c(O)c(c(/C=N/N5CCN(C)CC5)c(O)c4c3C2=O)NC(=O)/C(C)=C\C=C\[C@H](C)[C@H](O)[C@@H](C)[C@@H](O)[C@@H](C)[C@H](OC(C)=O)[C@@H]1C [RIFAMPIN], the “growth inhibition (GI)” value [4] was 96% and the MIC [3] was 0.015 µg/mL (≈ 0.0182 µM).
